CHO parental Ca: ATP-evoked calcium signal inhibitors, parental CHO, primary screen, counter-screen for OX1R antagonist project, cell-based, fluorescence, Fluo-8 calcium dye. parental CHO-K1, ATP-induced calcium, Fluo-8 fluorescence. inhibition, % at 5.6 µM. 0.63% of 330,000 active;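 active = inhibition above that plate's mean sample inhibition plus 3 SD, cut at about 26% in these data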
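Material: parental CHO cells / Compound: single nominal dose of 5.6 µM per compound / Signal: Fluo-8 fluorescence / Replicates: singlicate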
OX1R antag-1: antagonists of human orexin 1 receptor (OX1R); Orexin/Hypocretin receptor type 1 (Homo sapiens), O43613; OX1R-expressing cells, FRET antagonist read-out; inhibition, % at 6.6 µM; 1.8% of 330,000 active; in the data active = inhibition mostly above about 38%, no sharp cut-off; inactive = mostly below about 40%
NTR1 ag: agonists of human NTR1, primary screen, imaging, U2OS cells, beta-arrestin-GFP, high content; 0.17% of 330,000 active; NTR1-U2OS beta-arrestin-GFP spot imaging, agonist mode; activation, % at 20 µM;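 active = activation at or above 40% of the spot to cytoplasm intensity ratio, with at least 20 cells analyzed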
Target sequence (P30989 whole entry, looked up): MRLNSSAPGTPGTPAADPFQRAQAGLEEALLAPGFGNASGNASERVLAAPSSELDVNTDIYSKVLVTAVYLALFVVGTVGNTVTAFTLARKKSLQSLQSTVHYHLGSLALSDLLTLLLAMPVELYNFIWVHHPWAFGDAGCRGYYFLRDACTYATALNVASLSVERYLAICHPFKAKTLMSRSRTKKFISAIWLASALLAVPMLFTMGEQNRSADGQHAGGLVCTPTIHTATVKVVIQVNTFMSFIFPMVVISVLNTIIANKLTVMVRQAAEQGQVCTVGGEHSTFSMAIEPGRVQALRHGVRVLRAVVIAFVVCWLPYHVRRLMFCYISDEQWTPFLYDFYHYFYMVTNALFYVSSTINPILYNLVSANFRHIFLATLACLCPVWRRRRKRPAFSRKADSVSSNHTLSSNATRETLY
OX1R antag-2: OX1R (HCRTR1) antagonists, primary screen, fluorescence, CHO/OX1R cells, Fluo-8 calcium, orexin A; inhibition, % at 5 µM; Fluo-8 calcium fluorescence; AID 434989, 2010; 0.43% of 330,000 active; Orexin/Hypocretin receptor type 1 (Homo sapiens), O43613;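 active = inhibition above its plate's threshold, mean inhibition of all tested compounds on the plate plus 3 SD, cut at about 37% in these data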
TAAR1 antag: human TAAR1 antagonists, primary screen, Fluo-8 calcium fluorescence, CHO RD-HGA16 cells | Trace amine-associated receptor 1 (Homo sapiens), Q96RJ0 | antagonist | inhibition, % at 3 µM | 1.5% of 360,000 active;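 active = inhibition above a per-plate cutoff, the mean inhibition of test compounds on that plate plus 3 SD, cut at about 49% in these data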
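Test system: RD-HGA16 CHO cells with stable hTAAR1 and Gα16 / Probe or stimulus: EC80 β-phenethylamine stimulus / Times: seeding 17-24 h prior, 75-min 37 °C, 30-min RT dye loading / Detection: Fluo-8 calcium-sensitive fluorescence / Read-out basis: % inhibition scaled between DMSO and EC80 PEA controls / Repeats: singlicate, one well per test compound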
TAAR1 ag: human TAAR1 agonists, primary screen, Fluo-8 calcium fluorescence, CHO RD-HGA16 cells. Trace amine-associated receptor 1 (Homo sapiens), Q96RJ0. vehicle wells 0%, saturating PEA agonist 100%. activation, % at 3 µM. 0.99% of 360,000 active;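 active = activation above the mean activation of all test compounds in the run plus 3 SD, cut at about 38% in these data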
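Assay system – CHO-derived RD-HGA16 cells with stable Gα16 and human TAAR1 · Compound dosing – one-point dosing at 3 µM (nominal) · Incubation – 17-24 h seeding, 75 min 37 °C dye, 30 min RT · Measured by – kinetic Fluo-8 calcium fluorescence · Control set – DMSO vehicle as 0%, PEA at EC100 as 100% · Repeats – single well for each compound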
OX1R HTRF conf: OX1R (HCRTR1) antagonists, confirmation, cell-based, HTRF. shares compounds with OX1R antag-1. OX1R-expressing cells, HTRF antagonist assay. inhibition, % at 6.6 µM. 49% of 1,800 active; in the data active = inhibition above about 55%;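 note: CHO cells expressing OX1R stimulated with orexin A at about EC80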
CHO-K1 HTRF: signal inhibition in parental CHO-K1 cells, counter-screen for OX1R antagonist project, cell-based, HTRF. shares compounds with OX1R antag-1. HTRF counterscreen. inhibition, % at 6.6 µM. 48% of 1,800 active; in the data active = inhibition above about 17%
Large screens that a line does not name were inactive (follow-up assays come after a bar, where shown). Most compounds without a hit are left out; they make up all but 4% or so of the library.

COCCCNC(=O)CN(c1cc(Cl)ccc1OC)S(=O)(=O)c1ccc(C)c([N+](=O)[O-])c1	OX1R antag-1 78.9 | OX1R HTRF conf 59.4 | CHO-K1 HTRF inactive
O=c1[nH]cnc2nn(-c3ccccc3)nc12	none
O=C(Nc1ccc(Br)cc1F)c1ccc2nsnc2c1	none
CC(=O)[C@H]1CC[C@H]2[C@@H]3C=CC4=CC(=O)CC[C@@]4(C)[C@@H]3CC[C@]12C	none
Cc1c(C(=O)O)sc2nc(-c3cccs3)cc(C(F)(F)F)c12	OX1R antag-1 78 | OX1R HTRF conf inactive | CHO-K1 HTRF 30
Cc1c(O)ccc2c(-c3ccccc3)cc(=O)oc12	none
C[n+]1cnc(-c2ccccc2)cc1-c1ccccc1	OX1R antag-1 85 | OX1R HTRF conf inactive | CHO-K1 HTRF 64
CCC(=O)N1CCc2cc(-c3csc(NC(=O)c4ccco4)n3)ccc21	OX1R antag-1 93.7 | OX1R HTRF conf 65.6 | CHO-K1 HTRF inactive
CCn1c(/C=C2/C(=O)N(C)c3ccccc32)nc2ccccc2c1=O	OX1R antag-1 86 | OX1R HTRF conf inactive | CHO-K1 HTRF inactive
CC1=C(C(=O)OC2CCCCC2)C(c2ccc(C)o2)C2=C(CCCC2=O)N1 (stereo not drawn)	OX1R antag-1 99.4 | OX1R HTRF conf 87.4 | CHO-K1 HTRF inactive
O=C(CCN1C(=O)c2cccc3cccc(c23)C1=O)NCC1CCCO1 (stereo not drawn)	OX1R antag-1 92 | OX1R HTRF conf inactive | CHO-K1 HTRF 40
Cc1ccccc1NC(=O)Cn1nc(-c2ccc(Cl)s2)ccc1=O	none
CCNS(=O)(=O)c1ccc(S(=O)(=O)N(Cc2ccccn2)C2CCCCC2)cc1	none
CC(=O)c1cccc(NC(=O)C2CCCN2S(=O)(=O)c2ccccc2C(F)(F)F)c1 (stereo not drawn)	none (no result: CHO parental Ca, OX1R antag-1, NTR1 ag, OX1R antag-2)
O=C(NCc1ccccc1)c1ccc(Br)o1	none
COCCn1nnnc1C(c1cc2cc(OC)ccc2[nH]c1=O)N1CCC(Cc2ccccc2)CC1 (stereo not drawn)	none
O=C(CCN1C(=O)c2cccc3cccc(c23)C1=O)NC1CCS(=O)(=O)C1 (stereo not drawn)	OX1R antag-1 79 | OX1R HTRF conf inactive | CHO-K1 HTRF 54
COc1ccccc1CNC(=O)CCS(=O)(=O)c1cccc2nonc12	OX1R antag-1 83 | OX1R HTRF conf inactive | CHO-K1 HTRF 32
CN(C)Cc1c(C(=O)N/N=C/c2cccc(OCc3ccccc3)c2)nnn1-c1nonc1N	none
O=C(NCCCN1CCCC1=O)c1ccc([N+](=O)[O-])s1	OX1R antag-1 119 | OX1R HTRF conf 57 | CHO-K1 HTRF 71
CCOc1ccc(OCCNC(=O)c2oc3ccccc3c2COC)cc1	none
CCN(CC)c1ccc(/C=N/NC(=O)OC)c(O)c1	none
O=C(COC(=O)c1cc(=O)[nH]c2ccccc12)NCc1cccs1	none
COC(=O)c1cc(=O)c2c(C)nc(C(Cl)(Cl)Cl)nc2[nH]1	OX1R antag-1 79.0 | OX1R HTRF conf inactive | CHO-K1 HTRF inactive
CC(=O)c1nnn(-c2ccc([N+](=O)[O-])cc2C)c1C	OX1R antag-1 162.0 | OX1R HTRF conf inactive | CHO-K1 HTRF 40.1
CC(C)Cn1[nH]c2c3c(ccc2c1=O)C(=O)c1ccccc1C3=O	OX1R antag-1 135.2 (no result: TAAR1 antag, TAAR1 ag) | OX1R HTRF conf inactive | CHO-K1 HTRF 33.3
COc1ccc([C@@H]2CC=C(C(=O)O)[C@H](c3ccccc3)N2S(=O)(=O)c2ccccc2C)cc1	OX1R antag-1 78 | OX1R HTRF conf 55 | CHO-K1 HTRF inactive
COc1ccc(-c2ncn(CCC#N)c2[N+](=O)[O-])cc1	OX1R antag-1 85 | OX1R HTRF conf inactive | CHO-K1 HTRF 42
Cc1c(C)n(C)c2ccc(C(=O)Nc3cccc4ccccc34)cc12	OX1R antag-1 84.7 | OX1R HTRF conf 77.4 | CHO-K1 HTRF inactive
COC(=O)C1=C(C)N(Cc2ccc(C(F)(F)F)cc2)C(=NCc2ccccc2C(F)(F)F)NC1c1ccc(F)cc1 (stereo not drawn)	none (no result: CHO parental Ca, OX1R antag-1, NTR1 ag, OX1R antag-2)
C#Cc1ccc2c(c1)COc1c3ccccc3nn1-2	OX1R antag-1 84.4 | OX1R HTRF conf 59.8 | CHO-K1 HTRF inactive
c1cncc(-c2nnc(-c3cccnc3)nn2)c1	OX1R antag-1 87.6 | OX1R HTRF conf inactive | CHO-K1 HTRF 28.3
Cc1cc(C(=O)NCc2cccs2)ccc1[N+](=O)[O-]	none
O=C(Nc1ccc(-c2nc3cccnc3s2)cc1)c1ccco1	none
O=C(NNc1c2ccccc2nc2ccccc12)c1cccc(O)c1	none
Cc1ccc(/C=C2\C(=O)ON=C2c2ccccc2)o1	none
Cc1cc(C)nc(Nc2n[nH]c(-c3cccc4ccccc34)n2)n1	OX1R antag-1 80 | OX1R HTRF conf 60 | CHO-K1 HTRF inactive
COC(=O)N1Cc2ccnnc2CC1c1ccccc1-c1ccc(F)cc1 (stereo not drawn)	none (no result: CHO parental Ca, OX1R antag-1, NTR1 ag, OX1R antag-2)
Cc1cnc([N+](=O)[O-])n1CCOC(=O)NC(=O)c1ccc(F)cc1	none
COc1ccc2cc(C(N)=O)/c(=N/NC(=O)c3ccco3)oc2c1	OX1R antag-1 79.2 | OX1R HTRF conf inactive | CHO-K1 HTRF inactive
Cc1cc2[nH]c(=O)c(=O)[nH]c2cc1S(=O)(=O)Nc1cccc(Cl)c1C	none
Cc1c(CN2CCC(n3nccc3NC(=O)C3CCOC3)CC2)[nH]c2ccccc12 (stereo not drawn)	none (no result: CHO parental Ca, OX1R antag-1, OX1R antag-2)
O=C(NCc1cccnc1)C1CCCN(S(=O)(=O)c2cccc3nsnc23)C1 (stereo not drawn)	OX1R antag-1 89.2 | OX1R HTRF conf inactive | CHO-K1 HTRF 32.0
O=C(COC(=O)c1ccccn1)NCc1cccs1	none
O=C(Nc1cccc(F)c1)NC1CC2CCCC(C1)N2C1CC1 (stereo not drawn)	none
COC(=O)c1ccccc1NC(=O)COc1ccc2c(c1)OCO2	OX1R antag-1 80.1 | OX1R HTRF conf 63.1 | CHO-K1 HTRF inactive
O=C(NC(=S)Nc1nc(-c2ccccc2)cs1)c1ccco1	OX1R antag-1 79.2 | OX1R HTRF conf 62.8 | CHO-K1 HTRF inactive
Cc1cc(C)n(C(=O)c2cc([N+](=O)[O-])cc([N+](=O)[O-])c2)n1	OX1R antag-1 103.5 | OX1R HTRF conf 70.6 | CHO-K1 HTRF 61.9
CCOc1ccc(C(=O)NCCC(=O)N2CCC3(CC2)NCCc2[nH]cnc23)cc1OCC	none
